Source: ChEMBL document CHEMBL5143731, “N-Acylamino Saccharin as an Emerging Cysteine-Directed Covalent Warhead and Its Application in the Identification of Novel FBPase Inhibitors toward Glucose Reduction” (J Med Chem, 2022)
Activity calls are given as the source filed them. The rule behind the calls is not given here.

Assays:
[1] = Drug uptake in 12 hrs fasted ICR mouse assessed as plasma concentration at 30 mg/kg, ip measured after 6 hrs by LC-MS/MS analysis; assay type: ADME, organism-based; settings: in vivo
Summary of the method: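 Plasma levels of parent and of released saccharin followed over 0−24 h after a single 30 mg/kg ip dose to 12 h-fasted male ICR mice. Plasma was obtained from K2EDTA blood (4 °C spin, stored at −70 °C) and measured by LC−MS/MS.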

[2] = system: Mus musculus; experiment: Hypoglycemic activity in 12 hrs fasted ICR mouse assessed as glucose lowering effect at 10 to 30 mg/kg, ip measured after 2 hrs; assay type: functional, organism-based; settings: dose 10-30 mg/kg
Summary of the method: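 Fasted (12 h) male ICR mice received one intraperitoneal dose in 10% ricinus oil/water vehicle; metformin 250 mg/kg served as control. Food was withheld. Tail blood glucose was read by glucometer at 0, 1, 2, 4 and 6 h.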

[3] = Half life of the compound in DMSO; assay type: physicochemical
Summary of the method: (§1)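 Electrophile (20 μmol) incubated at 37 °C either in pH 7.4 buffer, or in DMSO-d6/D2O (5:1), with or without glutathione. Decay followed by 1H NMR kinetics. First-order rate constant kpseudo-1st taken from ln[electrophile] versus time; t1/2 = 0.693/(60×k), in min.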

[4] = Half life of the compound in GSH; assay type: physicochemical; settings: GSH (glutathione); summary of the method: as §1
[5] = system: Mus musculus; experiment: Hypoglycemic activity in 12 hrs fasted ICR mouse assessed as reduction in blood glucose AUC (0 to 2 hrs) at 10 mg/kg, ip measured after 2 hrs; assay type: functional; set-up: scale not given: the % may be the effect or the level left
Summary of the method: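 OGTT: 12 h-fasted ICR mice (n = 6 per group) dosed ip (10 or 30 mg/kg in 10% ricinus oil/water), with vehicle and metformin 250 mg/kg controls, 1 h before oral glucose 2 g/kg. Tail blood glucose by glucometer at 0, 0.25, 0.5, 1, 1.5 and 2 h; AUC 0−2 h computed. Food withheld.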

[6] = system: Mus musculus; experiment: Hypoglycemic activity in 12 hrs fasted ICR mouse assessed as reduction in blood glucose AUC (0 to 6 hrs) at 30 mg/kg, ip measured after 6 hrs; assay type: functional; set-up: scale not given: the % may be the effect or the level left
Summary of the method: (§2)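 Male ICR mice (n = 4 per group), fasted 12 h with food withheld throughout. Single ip dose in 10% ricinus oil in water; vehicle and metformin 250 mg/kg as controls. Tail-vein glucose by glucometer at 0, 1, 2, 4 and 6 h; AUC over 0−6 h calculated.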

[7] = species on record: Homo sapiens; experiment: Selectivity ratio of IC50 for human FBPase to IC50 for human GAPDH
Summary of the method: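 Recombinant human GAPDH (His-tag, E. coli; 0.1 mg/mL final) preincubated 30 min with compound in 10 mM sodium pyrophosphate pH 8.5 at 37 °C. Started with arsenate, 4 mM NAD+ and 12 mM G3P; A340 at 4 min. Ratio taken against FBPase IC50 from the malachite green phosphate-release assay.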

[8] = Half life of the compound in buffer; assay type: physicochemical; summary of the method: as §1
[9] = system: Hepatocyte; experiment: Cytotoxicity in ICR mouse serum starved primary hepatocytes assessed as reduction in cell viability at 50 to 300 uM; assay type: toxicity, cell-based; settings: dose 50-300 µM
[10] = molecular target: Epidermal growth factor receptor (Homo sapiens) (UniProt P00533); experiment: Inhibition of EGFR (unknown origin) at 300 uM measured after 40 mins in presence of ATP by luminescence assay relative to control
Summary of the method: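 Kinase reaction (50 μL): 40 mM Tris pH 7.4, 10 mM MgCl2, 0.1 mg/mL BSA, 1 mM DTT, 10 μM ATP, kinase and substrate, with 1% final DMSO. Run 40 min at 30 °C. Residual ATP read by Kinase-Glo Plus luminescence, inversely related to kinase activity.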

[11] = system: Mus musculus; experiment: Hypoglycemic activity in 12 hrs fasted ICR mouse assessed as reduction in blood glucose AUC (0 to 6 hrs) at 10 mg/kg, ip measured after 6 hrs; assay type: functional; set-up: scale not given: the % may be the effect or the level left; summary of the method: as §2

Sequence of Epidermal growth factor receptor (Homo sapiens) (P00533 whole entry): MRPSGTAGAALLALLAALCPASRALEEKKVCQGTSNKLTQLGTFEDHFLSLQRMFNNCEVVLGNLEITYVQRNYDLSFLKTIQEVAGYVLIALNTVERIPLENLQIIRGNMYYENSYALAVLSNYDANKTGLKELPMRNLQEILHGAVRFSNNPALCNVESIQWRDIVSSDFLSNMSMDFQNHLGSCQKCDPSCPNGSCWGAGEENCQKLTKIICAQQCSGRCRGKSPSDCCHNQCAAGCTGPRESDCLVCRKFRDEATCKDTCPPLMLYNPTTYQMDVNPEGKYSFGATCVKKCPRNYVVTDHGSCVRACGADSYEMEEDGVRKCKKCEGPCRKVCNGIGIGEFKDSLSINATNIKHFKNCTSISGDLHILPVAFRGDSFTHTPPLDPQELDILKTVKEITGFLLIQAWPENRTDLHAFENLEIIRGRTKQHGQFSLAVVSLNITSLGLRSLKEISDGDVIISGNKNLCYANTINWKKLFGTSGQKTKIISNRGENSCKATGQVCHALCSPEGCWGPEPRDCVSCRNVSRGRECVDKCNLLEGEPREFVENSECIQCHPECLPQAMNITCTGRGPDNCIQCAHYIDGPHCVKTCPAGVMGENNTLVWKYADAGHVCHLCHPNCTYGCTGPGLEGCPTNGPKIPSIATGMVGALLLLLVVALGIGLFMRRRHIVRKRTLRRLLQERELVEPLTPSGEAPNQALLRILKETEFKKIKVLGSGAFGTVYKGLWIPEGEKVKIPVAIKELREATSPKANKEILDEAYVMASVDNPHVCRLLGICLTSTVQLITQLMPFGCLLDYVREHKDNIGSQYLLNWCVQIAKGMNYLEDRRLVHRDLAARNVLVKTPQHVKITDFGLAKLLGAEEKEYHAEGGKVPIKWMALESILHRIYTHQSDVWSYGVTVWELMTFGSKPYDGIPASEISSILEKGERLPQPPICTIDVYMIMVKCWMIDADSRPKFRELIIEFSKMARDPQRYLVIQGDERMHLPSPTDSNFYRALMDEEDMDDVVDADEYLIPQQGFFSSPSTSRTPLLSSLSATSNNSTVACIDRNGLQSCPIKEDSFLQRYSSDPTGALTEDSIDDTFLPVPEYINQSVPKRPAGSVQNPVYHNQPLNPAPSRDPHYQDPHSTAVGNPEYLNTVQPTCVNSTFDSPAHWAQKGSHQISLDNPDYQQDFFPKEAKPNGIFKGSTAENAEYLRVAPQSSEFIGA

Cp [1]: Active
half-life [3]: > 167 h
half-life [4]: 1.02 h
Ratio IC50 [7]: > 25
half-life [8]: > 167 h
inhibition [10]: < 50%
SMILES: O=C(NCc1ccccc1)N1C(=O)c2ccccc2S1(=O)=O
Activity [2]: Active
Activity [5]: 20.2%
Activity [6]: 42.4%
Activity [9]: Non-Toxic
Activity [11]: 15.3%
